From ChEMBL document CHEMBL5512625, “Design, synthesis, and biological evaluation of first-in-class indomethacin-based PROTACs degrading SARS-CoV-2 main protease and with broad-spectrum antiviral activity” (Eur J Med Chem, 2024)
≈ marks a conversion by molar mass, not a printed value. Calls of active or inactive are those of the source. The rule behind the calls is not given here.

Tests used:
[1] = Cytotoxicity against African green monkey Vero cells assessed as reduction in cell viability incubated for 72 hrs by MTT assay; assay type: toxicity, cell-based; conditions: chlorocebus sabaeus
SARS-CoV-2 [2] = experiment: Antiviral activity against SARS CoV-2 NL/2020 infected in African green monkey Vero E6 cells incubated for 3 days by plaque reduction assay; assay type: functional, organism-based; conditions: Severe acute respiratory syndrome coronavirus 2, NL/2020, Vero C1008, 72 h
[3] = Cytotoxicity against human MRC5 cells assessed as reduction in cell viability incubated for 72 hrs by MTT assay; assay type: toxicity, cell-based
[4] = Kinetic solubility in universal buffer incubated for 90 mins by microplate shaker method; assay type: physicochemical; conditions: for solubility kinetic at 1.5 h: universal buffer, read-out: Kinetic_solubility; for Kinetic_solubility: buffer, 1.5 h, BLD = below limit of detection
Summary of the method: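 Universal buffer (45 mM each ethanolamine, NaH2PO4 and sodium acetate) at pH 7.4; compound at 100 µM final, 5% DMSO. Shaken 90 min at 25 °C, vacuum-filtered, filtrate diluted with ACN/DMSO. UV absorbance at λmax quantified against an external calibration curve (3.13–100 µM); result corrected by ×1.25.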

SARS-CoV-2 [5] = experiment: Antiviral activity against SARS CoV-2 infected in African green monkey Vero E6 cells assessed as reduction in viral replication by plaque reduction assay; assay type: functional, organism-based; conditions: Severe acute respiratory syndrome coronavirus 2
HEK-293T = experiment: Downregulation of PGES-2 level in HEK293T cells at 25 uM incubated for 2 to 8 hrs by Western blot analysis; assay type: functional, cell-based; conditions: Homo sapiens, time 2-8 hrs
Summary of the method: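 Uninfected 293T cells treated at 25 µM or with 0.1% DMSO and harvested at several times after treatment. Western blot with anti-PGES-2 antibody; β-actin as loading control.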

Vero C1008 [6] = experiment: Downregulation of PGES-2 level in African green monkey Vero E6 cells infected with SARS CoV-2 at 25 uM pre-infected for 90 mins followed by removal of viral inoculum and subsequent addition of compound measured after 24 hrs post-infection; assay type: functional, cell-based; conditions: Chlorocebus sabaeus, time 1350.0 min
MRC5 [7] = experiment: Downregulation of PGES-2 level in human MRC5 cells infected with HCoV-OC43 at 25 uM pre-infected for 90 mins followed by removal of viral inoculum and subsequent addition of compound measured after 48 hrs post-infection; assay type: functional, cell-based; conditions: time 2790.0 min
Summary of the method: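 MRC-5 cells infected with HCoV-OC43 for 90 min at 37 °C; inoculum removed, then treated at 25 µM or with 0.1% DMSO. Whole-cell lysates collected 48 h p.i. and blotted for PGES-2, normalised to β-actin.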

MRC5 [8] = experiment: Downregulation of PGES-2 level in human MRC5 cells infected with HCoV-229E at 25 uM pre-infected for 90 mins followed by removal of viral inoculum and subsequent addition of compound measured after 24 hrs post-infection; assay type: functional, cell-based; conditions: time 1350.0 min
Human coronavirus OC43 = experiment: Antiviral activity against HCoV-OC43 infected in human MRC5 cells incubated for 3 days by plaque reduction assay; assay type: functional, organism-based; conditions: Betacoronavirus 1, MRC5, 72 h
Human coronavirus 229E = experiment: Antiviral activity against HCoV-229E infected in human MRC5 cells incubated for 3 days by plaque reduction assay; assay type: functional, organism-based; conditions: MRC5, 72 h
[9] = Cytotoxicity against African green monkey Vero cells; assay type: toxicity, cell-based; conditions: chlorocebus sabaeus
SARS-CoV-2 [10] = experiment: Antiviral activity against SARS CoV-2 NL/2020; assay type: functional, organism-based; conditions: Severe acute respiratory syndrome coronavirus 2, NL/2020
[11] = Chemical stability of compound in DMEM at pH 7.4 assessed as compound remaining at 1 uM measured after 24 hrs by LC-MS analysis; assay type: physicochemical; conditions: read-out: Stability
Summary of the method: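 Compound at 1 and 10 µM (0.1% DMSO) incubated at 37 °C in DMEM pH 7.4 with 10% FBS and penicillin/streptomycin. Samples at 0 and 24 h, quenched in cold acetonitrile with labetalol internal standard, analysed by LC-MS/MS; duplicates.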

[12] = Metabolic stability in human liver microsomes assessed as half life measured upto 60 mins by LC/MS-MS analysis; assay type: ADME, Microsome
Summary of the method: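 Compound at 10 µM (0.1% DMSO) pre-incubated 5 min at 37 °C with human liver microsomes (0.5 mg/mL, 10-donor pool) in 0.1 M phosphate pH 7.4. Reaction started with 1 mM NADPH. Samples at 0, 5, 15, 30 and 60 min, quenched in cold acetonitrile with labetalol, analysed by LC-MS/MS; n=3.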

Vero C1008 [13] = experiment: Cytotoxicity against African green monkey Vero E6 cells assessed as reduction in cell viability incubated for 72 hrs by Alamar blue assay; assay type: toxicity, cell-based; conditions: chlorocebus sabaeus, vero c1008, 72 h
SARS-CoV-2 [14] = experiment: Antiviral activity against SARS CoV-2 infected in human Calu-3 cells measured after 36 hrs; assay type: functional, organism-based; conditions: Severe acute respiratory syndrome coronavirus 2, Calu-3, 36 h
[15] = Cytotoxicity against human Calu-3 cells incubated for 72 hrs by MTT assay; assay type: toxicity, cell-based
[16] = target: von Hippel-Lindau disease tumor suppressor-SARS-Cov-2 polyprotein (Severe acute respiratory syndrome coronavirus 2, UniProt P40337+P0DTD1); experiment: PROTAC activity at human VHL/virus-expressed MPro in human Calu-3 cells infected with SARS CoV-2 assessed as protein degradation incubated for 48 hrs by Western blot analysis; assay type: cell-based
[17] = target: Replicase polyprotein 1ab (Severe acute respiratory syndrome coronavirus 2, UniProt P0DTD1); experiment: Binding affinity to NT650-labeled recombinant SARS CoV-2 MPro assessed as protein stability by measuring dissociation constant by MST analysis

von Hippel-Lindau disease tumor suppressor-SARS-Cov-2 polyprotein, sequence (P40337 whole entry, other chains not shown): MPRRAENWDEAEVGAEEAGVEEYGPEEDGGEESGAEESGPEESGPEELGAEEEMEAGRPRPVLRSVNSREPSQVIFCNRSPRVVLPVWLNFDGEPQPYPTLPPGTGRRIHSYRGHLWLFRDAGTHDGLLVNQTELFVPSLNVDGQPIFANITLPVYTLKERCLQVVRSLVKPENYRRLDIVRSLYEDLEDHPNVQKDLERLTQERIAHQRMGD

## COc1ccc2c(c1)c(CC(=O)NCCN1CCN(CCOCCOCC(=O)N[C@H](C(=O)N3C[C@H](O)C[C@H]3C(=O)N[C@@H](C)c3ccc(-c4scnc4C)cc3)C(C)(C)C)CC1)c(C)n2C(=O)c1ccc(Cl)cc1
[1]
  CC50 at 72 h: > 125 µM
SARS-CoV-2 [2]
  EC50: > 25 µM
[3]
  CC50 at 72 h: 12.3 µM
[4]
  solubility kinetic at 1.5 h: 26 µM (≈ 27.1 µg/mL)

## COc1ccc2c(c1)c(CC(=O)NCCN1CCN(C(=O)CCC(=O)N[C@H](C(=O)N3C[C@@H](O)C[C@H]3C(=O)N[C@@H](C)c3ccc(-c4scnc4C)cc3)C(C)(C)C)CC1)c(C)n2C(=O)c1ccc(Cl)cc1
SARS-CoV-2 [5]
  Activity: inactive

## COc1ccc2c(c1)c(CC(=O)NCCCCCCC(=O)N[C@H](C(=O)N1C[C@H](O)C[C@H]1C(=O)N[C@@H](C)c1ccc(-c3scnc3C)cc1)C(C)(C)C)c(C)n2C(=O)c1ccc(Cl)cc1
[1]
  CC50 at 72 h: > 200 µM
[3]
  CC50 at 72 h: > 250 µM
HEK-293T
  Activity: inactive
Vero C1008 [6]
  Activity: inactive
MRC5 [7]
  Activity: inactive
MRC5 [8]
  Activity: inactive
[4]
  Kinetic_solubility: Bld

## COc1ccc2c(c1)c(CC(=O)NCCCN1CCN(CCCNC(=O)CCC(=O)N[C@H](C(=O)N3C[C@H](O)C[C@H]3C(=O)N[C@@H](C)c3ccc(-c4scnc4C)cc3)C(C)(C)C)CC1)c(C)n2C(=O)c1ccc(Cl)cc1
[1]
  CC50 at 72 h: > 125 µM
SARS-CoV-2 [2]
  EC50: > 25 µM
[3]
  CC50 at 72 h: > 125 µM
Human coronavirus OC43
  EC50: 16 µM
Human coronavirus 229E
  EC50: > 25 µM
[4]
  solubility kinetic at 1.5 h: 9.4 µM (≈ 10 µg/mL)

## COc1ccc2c(c1)c(CC(=O)NCCCCNc1cc3c(cc1F)C(=O)N(C1CCC(=O)NC1=O)C3=O)c(C)n2C(=O)c1ccc(Cl)cc1 (stereo not drawn)
[1]
  CC50 at 72 h: > 125 µM
SARS-CoV-2 [2]
  EC50: > 25 µM

## CC(C)(C)NC(=O)N[C@H](C(=O)N1C[C@H]2[C@@H]([C@H]1C(=O)NC(CC1CCC1)C(=O)C(N)=O)C2(C)C)C(C)(C)C (stereo partly drawn) [BOCEPREVIR]
[9]
  CC50: > 500 µM
SARS-CoV-2 [10]
  EC50: 22 µM

## COc1ccc2c(c1)c(CC(=O)NCCN1CCN(C(=O)CCC(=O)N[C@H](C(=O)N3C[C@H](O)C[C@H]3C(=O)N[C@@H](C)c3ccc(-c4scnc4C)cc3)C(C)(C)C)CC1)c(C)n2C(=O)c1ccc(Cl)cc1
[1]
  CC50 at 72 h: > 250 µM
HEK-293T
  Activity: inactive
Vero C1008 [6]
  Activity: inactive
MRC5 [7]
  Activity: inactive
MRC5 [8]
  Activity: inactive
[4]
  solubility kinetic at 1.5 h: 6 µM (≈ 5.97 µg/mL)
[11]
  remaining at 24 h, 1 µM: > 70%
[12]
  half-life: > 1 h

## COc1ccc2c(c1)c(CC(=O)NCCCCCCNc1cc3c(cc1F)C(=O)N(C1CCC(=O)NC1=O)C3=O)c(C)n2C(=O)c1ccc(Cl)cc1 (stereo not drawn)
[1]
  CC50 at 72 h: > 125 µM
SARS-CoV-2 [2]
  EC50: > 25 µM

## COc1ccc2c(c1)c(CC(=O)N1CCN(CC(=O)N[C@H](C(=O)N3C[C@@H](O)C[C@H]3C(=O)N[C@@H](C)c3ccc(-c4scnc4C)cc3)C(C)(C)C)CC1)c(C)n2C(=O)c1ccc(Cl)cc1
Vero C1008 [13]
  Activity: Toxic

## COc1ccc2c(c1)c(CC(=O)N1CCN(CCOCCOCC(=O)N[C@H](C(=O)N3C[C@H](O)C[C@H]3C(=O)N[C@@H](C)c3ccc(-c4scnc4C)cc3)C(C)(C)C)CC1)c(C)n2C(=O)c1ccc(Cl)cc1
[1]
  CC50 at 72 h: > 125 µM
SARS-CoV-2 [2]
  EC50: > 25 µM
[3]
  CC50 at 72 h: 22 µM
[4]
  solubility kinetic at 1.5 h: 7.7 µM (≈ 7.69 µg/mL)

## COc1ccc2c(c1)c(CC(=O)N1CCN(CC(=O)N[C@H](C(=O)N3C[C@H](O)C[C@H]3C(=O)N[C@@H](C)c3ccc(-c4scnc4C)cc3)C(C)(C)C)CC1)c(C)n2C(=O)c1ccc(Cl)cc1
[1]
  CC50 at 72 h: > 125 µM
SARS-CoV-2 [2]
  EC50: 10.8 µM
[3]
  CC50 at 72 h: > 125 µM
Human coronavirus OC43
  EC50: 1.6 µM
Human coronavirus 229E
  EC50: 6.5 µM
HEK-293T
  Activity: inactive
Vero C1008 [6]
  Activity: inactive
MRC5 [7]
  Activity: inactive
MRC5 [8]
  Activity: inactive
SARS-CoV-2 [14]
  EC50: 0.89 µM
[15]
  CC50 at 72 h: > 125 µM
[16]
  DC50: 1.34 µM
[4]
  Kinetic_solubility: Bld
[11]
  remaining at 24 h, 1 µM: > 70%
[12]
  half-life: > 1 h

## COc1ccc2c(c1)c(CC(=O)O)c(C)n2C(=O)c1ccc(Cl)cc1 [INDOMETHACIN]
[17]
  Kd: 129 µM

## COc1ccc2c(c1)c(CC(=O)N1CCN(CCCCCC(=O)N[C@H](C(=O)N3C[C@H](O)C[C@H]3C(=O)N[C@@H](C)c3ccc(-c4scnc4C)cc3)C(C)(C)C)CC1)c(C)n2C(=O)c1ccc(Cl)cc1
[1]
  CC50 at 72 h: > 125 µM
SARS-CoV-2 [2]
  EC50: > 25 µM
[3]
  CC50 at 72 h: 20 µM
[4]
  Kinetic_solubility: Bld

## COc1ccc2c(c1)c(CC(=O)N1CCN(CCC(=O)N[C@H](C(=O)N3C[C@H](O)C[C@H]3C(=O)N[C@@H](C)c3ccc(-c4scnc4C)cc3)C(C)(C)C)CC1)c(C)n2C(=O)c1ccc(Cl)cc1
[1]
  CC50 at 72 h: > 125 µM
SARS-CoV-2 [2]
  EC50: > 25 µM
[3]
  CC50 at 72 h: 13.5 µM
[4]
  Kinetic_solubility: Bld

## COc1ccc2c(c1)c(CC(=O)NCCCCCCCCCCNc1cc3c(cc1F)C(=O)N(C1CCC(=O)NC1=O)C3=O)c(C)n2C(=O)c1ccc(Cl)cc1 (stereo not drawn)
[1]
  CC50 at 72 h: > 125 µM
SARS-CoV-2 [2]
  EC50: > 25 µM
